Assay results reported in ChEMBL document CHEMBL2203194, “Phenolic compounds from Caesalpinia sappan heartwood and their anti-inflammatory activity” (J Nat Prod, 2012).
The source made the active and inactive calls. No cut-off for these calls is given here.

Experiments:
[1] = tested on: RAW264.7; assay: Antiinflammatory activity in mouse RAW264.7 cells assessed as reduction of LPS-induced IkappaBalpha resynthesis at 30 uM pre-treated for 30 mins before LPS challenge by immunoblot; assay type: functional, cell-based
Method in brief: (§1)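 30 min pretreatment of RAW264.7 cells with compound, then LPS (1 μg/mL). Lysis in ice-cold Tris-HCl pH 7.5/NP-40 buffer with protease/phosphatase inhibitors. SDS-PAGE, PVDF transfer, skim-milk block, anti-IκB-α antibody, HRP secondary, ECL detection.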

[2] = tested on: RAW264.7; assay: Antiinflammatory activity in mouse RAW264.7 cells assessed as reduction of LPS-induced IkappaBalpha degradation at 30 uM pre-treated for 30 mins before LPS challenge and measured after 5 mins by immunoblot; assay type: functional, cell-based; method in brief: as §1
[3] = tested on: RAW264.7; assay: Antiinflammatory activity in mouse RAW264.7 cells assessed as reduction of LPS-induced IkappaBalpha degradation at 30 uM pre-treated for 30 mins before LPS challenge and measured after 15 mins by immunoblot; assay type: functional, cell-based; method in brief: as §1
[4] = tested on: RAW264.7; assay: Effect on alpha-tubulin protein expression in mouse RAW264.7 cells up to 10 uM pre-treated for 30 mins before LPS challenge for 18 hrs by immunoblot; assay type: functional, cell-based
Method in brief: (§2)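 Cells pretreated 30 min with compound (0−10 μM), then LPS 1 μg/mL for 18 h. Total lysates in ice-cold Tris-HCl pH 7.5/NP-40 buffer; 50 μg protein per lane by SDS-PAGE, PVDF, skim-milk block, anti-iNOS and anti-α-tubulin antibodies, HRP secondary, ECL. iNOS densitometry normalized to α-tubulin.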

[5] = tested on: RAW264.7; assay: Antiinflammatory activity in mouse RAW264.7 cells assessed as reduction of LPS-induced iNOS protein expression pre-treated for 30 mins before LPS challenge for 18 hrs by immunoblot; assay type: functional, cell-based; method in brief: as §2
[6] = tested on: RAW264.7; assay: Cytotoxicity against mouse RAW264.7 cells at 50 uM incubated for 24 hrs in presence of LPS by MTT assay; assay type: cell-based; conditions: raw264.7, 24 h
Method in brief: (§3)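 RAW264.7 viability by MTT colorimetric assay after 24 h with compounds at 50 μM, with or without LPS (1 μg/mL).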

[7] = tested on: RAW264.7; assay: Cytotoxicity against mouse RAW264.7 cells at 50 uM incubated for 24 hrs in absence of LPS by MTT assay; assay type: cell-based; conditions: raw264.7, 24 h; method in brief: as §3
[8] = Antioxidant activity assessed as nitric oxide free radical scavenging activity by UV-visible spectroscopy; assay type: functional
Method in brief: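 Compounds in DMSO, made up with MeOH, mixed with 10 mM sodium nitroprusside in PBS; room temperature 150 min. Scavenging % = (control − sample)/control × 100, MeOH blank as control; ascorbic acid standard. IC50, mean ± SD of three experiments.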

[9] = tested on: RAW264.7; assay: Antiinflammatory activity in mouse RAW264.7 cells assessed as inhibition of LPS-induced TNFalpha production incubated for 24 hrs by ELISA; assay type: functional, cell-based; conditions: RAW264.7, 24 h
Method in brief: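 RAW264.7 cells (1 × 10^5 cells/well) stimulated with 1 μg/mL LPS for 24 h with test compounds; TNF-α in culture supernatant quantified by ELISA. IC50 relative to vehicle control; mean ± SD of three repeated experiments. Celastrol positive control.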

[10] = tested on: RAW264.7; assay: Antiinflammatory activity in mouse RAW264.7 cells assessed as inhibition of LPS-induced nitric oxide generation incubated for 24 hrs; assay type: functional, cell-based; conditions: RAW264.7, 24 h
Method in brief: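 Nitrite in supernatant reacted with Griess reagent (sulfanilamide/phosphoric acid plus naphthylethylenediamine), A540 read, calibrated against NaNO2 standard. IC50 versus vehicle control, mean ± SD of three experiments; celastrol positive control.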

[11] = tested on: RAW264.7; assay: Antiinflammatory activity in mouse RAW264.7 cells assessed as reduction of LPS-induced IkappaBalpha degradation at 30 uM pre-treated for 30 mins before LPS challenge and measured after 10 mins by immunoblot; assay type: functional, cell-based; method in brief: as §1

| SMILES | Activity [1] | Activity [2] | Activity [3] | Activity [4] | Activity [5] | Activity [6] | Activity [7] | IC50 [8] | IC50 [9] | IC50 [10] | Activity [11] |
| --- | --- | --- | --- | --- | --- | --- | --- | --- | --- | --- | --- |
| O=C1/C(=C/c2ccc(O)c(O)c2)COc2cc(O)ccc21 [SAPPANONE A] | Active | Active | Active | inactive | Dose-dependent effect | Non-toxic | Non-toxic | 96.6 µM | 8.3 µM | 5.7 µM |  |
| COc1ccc(-c2oc3cc(O)cc(O)c3c(=O)c2O)cc1OC |  |  |  |  |  | Non-toxic | Non-toxic | 85.3 µM |  | 35 µM |  |
| O=C1/C(=C/c2ccc(O)cc2)COc2cc(O)ccc21 |  |  |  |  |  | Non-toxic | Non-toxic | 95.5 µM |  | > 50 µM |  |
| O=C1COc2cc(O)ccc2-c2cc(O)c(O)cc21 [CAESALPINIAPHENOL C] |  |  |  |  |  | Non-toxic | Non-toxic | 86.2 µM |  | > 50 µM |  |
| O=C1c2ccc(O)cc2OC[C@@H]1Cc1ccc(O)c(O)c1 |  |  |  |  |  | Non-toxic | Non-toxic | 65.3 µM |  | 42.4 µM |  |
| COc1cc(O)c2c(=O)c(OC)c(-c3ccc(O)c(O)c3)oc2c1 | Active |  | Active | inactive | Dose-dependent effect | Non-toxic | Non-toxic | 103 µM | 5.8 µM | 3.5 µM | Active |
| O=Cc1ccc(O)cc1O[C@H](O)c1ccc(O)c(O)c1 [CAESALPINIAPHENOL D] |  |  |  | inactive | Dose-dependent effect | Non-toxic | Non-toxic | 113 µM | > 50 µM | 12.2 µM |  |
| COc1cc(C[C@@]2(O)COc3cc(O)ccc3C2=O)ccc1O [CAESALPINIAPHENOL A] |  |  |  |  |  | Non-toxic | Non-toxic | 103 µM |  | > 50 µM |  |
| O=C1O[C@H]([C@@H](O)CO)C(O)=C1O [ASCORBIC ACID] |  |  |  |  |  |  |  | 0.71 µM |  |  |  |
| O=C1c2ccc(O)cc2OC[C@]1(O)Cc1ccc(O)cc1 |  |  |  |  |  | Non-toxic | Non-toxic | 117 µM |  | > 50 µM |  |
| CC1=C(O)C(=O)C=C2C1=CC=C1[C@@]2(C)CC[C@@]2(C)[C@@H]3C[C@](C)(C(=O)O)CC[C@]3(C)CC[C@]12C [CELASTROL] |  |  |  |  |  |  |  |  | 0.8 µM |  |  |
| O=C1C=C[C@]23CC(COC2=C1)Cc1cc(O)c(O)cc13 |  |  |  |  |  | Non-toxic | Non-toxic | 157 µM |  | > 50 µM |  |
| O=C1OCC=C1C[C@@]1(O)COc2cc(O)ccc2C1=O [CAESALPINIAPHENOL B] |  |  |  |  |  | Non-toxic | Non-toxic | 95.6 µM |  | > 50 µM |  |
